According to ChEMBL document CHEMBL4732040, “Irreversible inhibition of BoNT/A protease: proximity-driven reactivity contingent upon a bifunctional approach” (RSC Med Chem, 2021):
Counter-ions that a name gives are not always drawn. Calls of active or inactive are those of the source. The rule behind the calls is not given here.

Key:
[1] = molecular target: Botulinum neurotoxin type A (Clostridium botulinum) (UniProt P0DPI0); test: Time dependent inhibition of Clostridium botulinum BoNT/A light chain (1 to 425 residues) using SNAPtide flp6 as substrate by FRET assay; settings: dose 100.0 µM, time hrs <=8
HEK293 = test: Cytotoxicity against human HEK293 cells assessed as reduction in cell viability incubated for 24 hrs by MTT assay; type: cell-based; settings: for Activity: human, hek293, 24 h, time 24 hrs
In short: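 HEK293 cells were exposed to compound for 24 h before viability read-out. The paper reports n = 3, with error bars as SD.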

[2] = GSH reactivity assessed as pseudo first order rate constant at 1 mM in presence of glutathione; type: physicochemical; settings: 1000 µM
Interstitial collagenase = molecular target: T1, Interstitial collagenase (Homo sapiens, UniProt P03956); test: Inhibition of MMP-1 (unknown origin) at 25 uM using TQ3-GABA-Pro-Cha-Abu-Smc-His-Ala-Dab(6'-TAMRA)-Ala-Lys-NH2 as substrate bu fluorometric analysis
T1 sequence (P03956 whole entry): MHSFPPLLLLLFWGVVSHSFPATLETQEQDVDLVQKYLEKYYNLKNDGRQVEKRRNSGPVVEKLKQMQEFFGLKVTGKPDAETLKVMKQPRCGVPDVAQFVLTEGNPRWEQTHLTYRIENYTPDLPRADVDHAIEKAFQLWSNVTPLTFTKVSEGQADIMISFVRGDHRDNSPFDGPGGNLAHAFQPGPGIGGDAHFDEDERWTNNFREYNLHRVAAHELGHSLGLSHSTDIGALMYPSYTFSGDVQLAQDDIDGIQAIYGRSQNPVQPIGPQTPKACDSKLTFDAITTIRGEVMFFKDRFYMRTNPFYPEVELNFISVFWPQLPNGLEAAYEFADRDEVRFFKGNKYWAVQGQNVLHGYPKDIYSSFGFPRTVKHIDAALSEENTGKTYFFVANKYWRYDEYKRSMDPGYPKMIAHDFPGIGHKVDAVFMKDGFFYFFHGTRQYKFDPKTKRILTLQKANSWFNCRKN
In short: (§1)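 Residual activity of each MMP in the panel was measured in the presence of compound at 25 μM.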

[3] = molecular target: 72 kDa type IV collagenase (Homo sapiens, UniProt P08253); test: Inhibition of MMP-2 (unknown origin) at 25 uM using TQ3-GABA-Pro-Cha-Abu-Smc-His-Ala-Dab(6'-TAMRA)-Ala-Lys-NH2 as substrate bu fluorometric analysis; in short: as §1
Stromelysin-1 = Stromelysin-1 (Homo sapiens, UniProt P08254); test: Inhibition of MMP-3 (unknown origin) at 25 uM using TQ3-GABA-Pro-Cha-Abu-Smc-His-Ala-Dab(6'-TAMRA)-Ala-Lys-NH2 as substrate bu fluorometric analysis; in short: as §1
Matrilysin = molecular target: T2, Matrilysin (Homo sapiens, UniProt P09237); test: Inhibition of MMP-7 (unknown origin) at 25 uM using TQ3-GABA-Pro-Cha-Abu-Smc-His-Ala-Dab(6'-TAMRA)-Ala-Lys-NH2 as substrate bu fluorometric analysis; in short: as §1
T2 sequence (P09237 whole entry): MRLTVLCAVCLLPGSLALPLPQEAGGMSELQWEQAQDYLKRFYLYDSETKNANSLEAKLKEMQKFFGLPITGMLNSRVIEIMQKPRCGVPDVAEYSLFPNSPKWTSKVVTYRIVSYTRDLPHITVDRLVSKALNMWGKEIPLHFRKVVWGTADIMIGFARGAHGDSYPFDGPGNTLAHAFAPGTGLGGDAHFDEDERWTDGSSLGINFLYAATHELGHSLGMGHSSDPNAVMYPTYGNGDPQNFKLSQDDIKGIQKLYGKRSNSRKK

Neutrophil collagenase = Neutrophil collagenase (Homo sapiens, UniProt P22894); test: Inhibition of MMP-8 (unknown origin) at 25 uM using TQ3-GABA-Pro-Cha-Abu-Smc-His-Ala-Dab(6'-TAMRA)-Ala-Lys-NH2 as substrate bu fluorometric analysis; in short: as §1
[4] = molecular target: Macrophage metalloelastase (Homo sapiens, UniProt P39900); test: Inhibition of MMP-12 (unknown origin) at 25 uM using TQ3-GABA-Pro-Cha-Abu-Smc-His-Ala-Dab(6'-TAMRA)-Ala-Lys-NH2 as substrate bu fluorometric analysis; in short: as §1
Collagenase 3 = Collagenase 3 (Homo sapiens, UniProt P45452); test: Inhibition of MMP-13 (unknown origin) at 25 uM using TQ3-GABA-Pro-Cha-Abu-Smc-His-Ala-Dab(6'-TAMRA)-Ala-Lys-NH2 as substrate bu fluorometric analysis; in short: as §1
[5] = molecular target: Matrix metalloproteinase-14 (Homo sapiens, UniProt P50281); test: Inhibition of MMP-14 (unknown origin) at 25 uM using TQ3-GABA-Pro-Cha-Abu-Smc-His-Ala-Dab(6'-TAMRA)-Ala-Lys-NH2 as substrate bu fluorometric analysis; in short: as §1
[6] = molecular target: T3, Matrix metalloproteinase-19 (Homo sapiens, UniProt Q99542); test: Inhibition of MMP-19 (unknown origin) at 25 uM using TQ3-GABA-Pro-Cha-Abu-Smc-His-Ala-Dab(6'-TAMRA)-Ala-Lys-NH2 as substrate bu fluorometric analysis; in short: as §1
T3 sequence (Q99542 whole entry): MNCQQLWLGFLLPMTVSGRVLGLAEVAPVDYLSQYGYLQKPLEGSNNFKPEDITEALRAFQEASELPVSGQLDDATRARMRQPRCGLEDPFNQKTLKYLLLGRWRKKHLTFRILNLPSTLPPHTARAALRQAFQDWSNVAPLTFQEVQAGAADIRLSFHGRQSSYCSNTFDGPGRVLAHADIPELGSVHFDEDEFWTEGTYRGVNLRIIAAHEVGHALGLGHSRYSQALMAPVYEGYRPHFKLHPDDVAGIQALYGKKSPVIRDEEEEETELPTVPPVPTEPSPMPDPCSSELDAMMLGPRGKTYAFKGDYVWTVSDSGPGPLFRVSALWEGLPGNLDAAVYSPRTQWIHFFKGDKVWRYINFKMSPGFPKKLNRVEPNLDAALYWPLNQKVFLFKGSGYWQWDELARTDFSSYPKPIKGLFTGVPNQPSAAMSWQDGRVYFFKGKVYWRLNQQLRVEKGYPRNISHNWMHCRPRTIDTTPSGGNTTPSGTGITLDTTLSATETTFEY

[7] = molecular target: Botulinum neurotoxin type A (Clostridium botulinum) (UniProt P0DPI0); test: Irreversible inhibition of Clostridium botulinum BoNT/A light chain (1 to 425 residues) assessed as ratio of Kinact/Ki using SNAPtide flp6 as substrate inhibited for 1 hr by FRET assay
[8] = GSH reactivity assessed as half life at 1 mM in presence of glutathione; type: physicochemical

Chain of Stromelysin-1 (P08254 whole entry): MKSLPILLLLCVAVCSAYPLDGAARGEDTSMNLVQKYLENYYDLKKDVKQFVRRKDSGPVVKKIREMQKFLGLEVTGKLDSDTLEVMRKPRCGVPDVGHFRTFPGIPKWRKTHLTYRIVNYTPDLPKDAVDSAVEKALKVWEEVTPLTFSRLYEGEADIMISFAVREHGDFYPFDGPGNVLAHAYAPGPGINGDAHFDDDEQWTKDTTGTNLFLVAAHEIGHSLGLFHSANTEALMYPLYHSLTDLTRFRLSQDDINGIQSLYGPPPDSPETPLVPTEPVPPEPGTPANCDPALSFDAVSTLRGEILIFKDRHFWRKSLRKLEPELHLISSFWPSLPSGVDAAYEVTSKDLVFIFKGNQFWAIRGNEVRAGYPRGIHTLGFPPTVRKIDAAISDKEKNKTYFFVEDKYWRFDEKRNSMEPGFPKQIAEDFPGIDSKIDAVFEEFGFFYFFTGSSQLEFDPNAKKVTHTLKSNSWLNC
Chain of Botulinum neurotoxin type A (Clostridium botulinum) (P0DPI0 2-448 limits assumed): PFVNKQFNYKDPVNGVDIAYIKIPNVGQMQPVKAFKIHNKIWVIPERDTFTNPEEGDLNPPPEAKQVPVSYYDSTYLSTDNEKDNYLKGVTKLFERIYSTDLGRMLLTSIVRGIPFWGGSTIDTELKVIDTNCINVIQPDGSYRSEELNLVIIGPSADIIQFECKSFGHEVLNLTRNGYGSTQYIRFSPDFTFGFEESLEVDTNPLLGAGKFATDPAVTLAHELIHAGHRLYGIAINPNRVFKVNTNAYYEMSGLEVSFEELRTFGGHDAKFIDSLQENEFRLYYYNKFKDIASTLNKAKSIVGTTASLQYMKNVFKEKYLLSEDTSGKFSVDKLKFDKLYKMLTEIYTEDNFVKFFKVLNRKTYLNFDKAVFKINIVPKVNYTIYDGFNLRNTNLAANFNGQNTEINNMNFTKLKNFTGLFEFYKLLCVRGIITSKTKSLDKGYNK
Chain of 72 kDa type IV collagenase (P08253 whole entry): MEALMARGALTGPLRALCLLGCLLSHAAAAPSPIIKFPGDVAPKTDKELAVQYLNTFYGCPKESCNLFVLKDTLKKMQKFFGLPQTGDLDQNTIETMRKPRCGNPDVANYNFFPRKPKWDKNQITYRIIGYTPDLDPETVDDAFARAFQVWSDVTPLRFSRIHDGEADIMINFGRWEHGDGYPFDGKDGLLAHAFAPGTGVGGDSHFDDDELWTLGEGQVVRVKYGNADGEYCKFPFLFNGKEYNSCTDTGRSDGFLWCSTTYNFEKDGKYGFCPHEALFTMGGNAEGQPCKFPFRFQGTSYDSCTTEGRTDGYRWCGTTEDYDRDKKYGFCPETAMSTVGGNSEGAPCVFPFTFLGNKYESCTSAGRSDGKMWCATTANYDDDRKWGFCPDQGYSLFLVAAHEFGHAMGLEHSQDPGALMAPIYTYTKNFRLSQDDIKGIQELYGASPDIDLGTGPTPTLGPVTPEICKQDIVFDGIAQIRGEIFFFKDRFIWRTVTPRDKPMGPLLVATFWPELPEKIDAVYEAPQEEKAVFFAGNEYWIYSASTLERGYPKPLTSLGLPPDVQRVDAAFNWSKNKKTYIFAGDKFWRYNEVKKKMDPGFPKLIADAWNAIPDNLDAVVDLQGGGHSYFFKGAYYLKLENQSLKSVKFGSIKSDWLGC
Chain of Macrophage metalloelastase (P39900 whole entry): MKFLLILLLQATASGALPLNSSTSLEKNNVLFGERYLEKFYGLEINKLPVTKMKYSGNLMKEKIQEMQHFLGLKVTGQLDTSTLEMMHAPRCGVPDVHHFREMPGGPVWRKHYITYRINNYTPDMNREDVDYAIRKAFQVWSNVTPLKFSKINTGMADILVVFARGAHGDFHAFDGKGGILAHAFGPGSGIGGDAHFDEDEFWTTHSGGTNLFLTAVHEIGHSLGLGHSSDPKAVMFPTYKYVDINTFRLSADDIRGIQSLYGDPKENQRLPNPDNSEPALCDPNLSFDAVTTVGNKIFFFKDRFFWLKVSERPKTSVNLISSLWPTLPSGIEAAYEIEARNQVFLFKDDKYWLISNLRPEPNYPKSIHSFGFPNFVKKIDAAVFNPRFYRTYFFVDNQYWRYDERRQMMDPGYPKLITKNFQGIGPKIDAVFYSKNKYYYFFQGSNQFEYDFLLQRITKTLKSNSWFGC
Chain of Neutrophil collagenase (P22894 whole entry): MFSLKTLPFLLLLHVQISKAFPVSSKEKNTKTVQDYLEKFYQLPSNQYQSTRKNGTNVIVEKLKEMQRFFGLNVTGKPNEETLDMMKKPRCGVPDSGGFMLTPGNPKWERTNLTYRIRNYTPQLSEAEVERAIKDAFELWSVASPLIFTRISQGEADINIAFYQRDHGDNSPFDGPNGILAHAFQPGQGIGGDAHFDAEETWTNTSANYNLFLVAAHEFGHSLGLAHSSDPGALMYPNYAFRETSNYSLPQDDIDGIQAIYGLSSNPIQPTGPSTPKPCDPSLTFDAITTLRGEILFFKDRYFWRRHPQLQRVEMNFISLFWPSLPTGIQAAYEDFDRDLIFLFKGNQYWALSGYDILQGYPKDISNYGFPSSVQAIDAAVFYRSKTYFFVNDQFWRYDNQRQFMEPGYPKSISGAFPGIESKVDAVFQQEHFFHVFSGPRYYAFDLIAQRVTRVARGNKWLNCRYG

Structure (SMILES): O=C(CCl)NCCCCN(O)C(=O)/C=C/c1ccc(Cl)cc1Cl
- TDI [1]: inactive

Structure (SMILES): O=C(/C=C/c1ccc(Cl)cc1Cl)NCCCNC(=O)CI
- TDI [1]: Active
- Activity (HEK293): Toxic

Structure (SMILES): C#CCCCN(O)C(=O)/C=C/c1ccc(Cl)cc1Cl
- TDI [1]: inactive

Structure (SMILES): C=CC(=O)NCCCCN(O)C(=O)/C=C/c1ccc(Cl)cc1Cl
- TDI [1]: inactive

Structure (SMILES): O=C(CBr)NCCCN(O)C(=O)/C=C/c1ccc(Cl)cc1Cl
- TDI [1]: inactive

Structure (SMILES): C#CCN(O)C(=O)/C=C/c1ccc(Cl)cc1Cl
- TDI [1]: inactive

Structure (SMILES): O=C(NCCCCN(O)C(=O)/C=C/c1ccc(Cl)cc1Cl)C(F)Cl (stereo not drawn)
- TDI [1]: inactive

Structure (SMILES): O=C(/C=C/c1ccc(Cl)cc1Cl)N(O)CCCN1C(=O)C=CC1=O
- K [2]: 0.0023 min⁻¹
- inhibition (INH) (Interstitial collagenase): Active
- inhibition (INH) [3]: Active
- inhibition (INH) (Stromelysin-1): Active
- inhibition (INH) (Matrilysin): Active
- inhibition (INH) (Neutrophil collagenase): Active
- inhibition (INH) [4]: Active
- inhibition (INH) (Collagenase 3): Active
- inhibition (INH) [5]: Active
- inhibition (INH) [6]: Active

Structure (SMILES): O=C(CI)NCCCCN(O)C(=O)/C=C/c1ccc(Cl)cc1Cl
- Ratio [7]: 12.4 M⁻¹ s⁻¹

Structure (SMILES): O=C(CBr)NCCN(O)C(=O)/C=C/c1ccc(Cl)cc1Cl
- TDI [1]: inactive

Structure (SMILES): O=C(/C=C/C(F)F)NCCCCN(O)C(=O)/C=C/c1ccc(Cl)cc1Cl
- TDI [1]: inactive

Structure (SMILES): C=C(F)C(=O)NCCCCN(O)C(=O)/C=C/c1ccc(Cl)cc1Cl
- TDI [1]: inactive

Structure (SMILES): C=C(F)C(=O)NCCN(O)C(=O)/C=C/c1ccc(Cl)cc1Cl
- TDI [1]: inactive

Structure (SMILES): C=CC(=O)NCCCCCCN(O)C(=O)/C=C/c1ccc(Cl)cc1Cl
- TDI [1]: inactive

Structure (SMILES): O=C(NCCN(O)C(=O)/C=C/c1ccc(Cl)cc1Cl)Oc1ccccc1
- TDI [1]: inactive

Structure (SMILES): O=C(CBr)NCCCCN(O)C(=O)/C=C/c1ccc(Cl)cc1Cl
- TDI [1]: inactive

Structure (SMILES): CC(=O)NCCCN(O)C(=O)/C=C/c1ccc(Cl)cc1Cl
- TDI [1]: inactive
- Activity (HEK293): Non-Toxic

Structure (SMILES): C=CC(=O)NCCCN(O)C(=O)/C=C/c1ccc(Cl)cc1Cl
- TDI [1]: inactive

Structure (SMILES): O=C(NCCN(O)C(=O)/C=C/c1ccc(Cl)cc1Cl)C(F)Cl (stereo not drawn)
- TDI [1]: inactive

Structure (SMILES): O=C(/C=C/c1ccc(Cl)cc1Cl)N(O)CCCCCC1CO1 (stereo not drawn)
- K [2]: 0.0012 min⁻¹
- inhibition (INH) (Interstitial collagenase): Not Active
- inhibition (INH) [3]: Not Active
- inhibition (INH) (Stromelysin-1): Not Active
- inhibition (INH) (Matrilysin): Not Active
- inhibition (INH) (Neutrophil collagenase): Not Active
- inhibition (INH) [4]: Not Active
- inhibition (INH) (Collagenase 3): Not Active
- inhibition (INH) [5]: Not Active
- inhibition (INH) [6]: Not Active

Structure (SMILES): O=C(CCl)NCCCN(O)C(=O)/C=C/c1ccc(Cl)cc1Cl
- TDI [1]: inactive

Structure (SMILES): O=C(/C=C/c1ccc(Cl)cc1Cl)N(O)CCCN1C(=O)CCC1=O
- inhibition [1]: inactive
- Activity (HEK293): Non-Toxic

Structure (SMILES): COC(=O)/C=C/C(=O)OC [DIMETHYL FUMARATE]
- K [2]: 0.0589 min⁻¹

Structure (SMILES): O=C(/C=C/C(F)F)NCCCN(O)C(=O)/C=C/c1ccc(Cl)cc1Cl
- TDI [1]: inactive

Structure (SMILES): O=C(/C=C/c1ccc(Cl)cc1Cl)NCCCCCC1CO1 (stereo not drawn)
- TDI [1]: inactive

Structure (SMILES): O=C(/C=C/C(F)F)NCCN(O)C(=O)/C=C/c1ccc(Cl)cc1Cl
- TDI [1]: inactive

Structure (SMILES): CS(=O)(=O)SCCCCCCN(O)C(=O)/C=C/c1ccc(Cl)cc1Cl
- Ratio [7]: 514 M⁻¹ s⁻¹
- half-life at 1000 µM [8]: < 5 min

Structure (SMILES): O=C(CCl)NCCN(O)C(=O)/C=C/c1ccc(Cl)cc1Cl
- TDI [1]: inactive

Structure (SMILES): O=C(CI)NCCCN(O)C(=O)/C=C/c1ccc(Cl)cc1Cl
- K [2]: 0.0611 min⁻¹
- inhibition (INH) (Interstitial collagenase): Not Active
- inhibition (INH) [3]: Not Active
- inhibition (INH) (Stromelysin-1): Not Active
- inhibition (INH) (Matrilysin): Not Active
- inhibition (INH) (Neutrophil collagenase): Not Active
- inhibition (INH) [4]: Not Active
- inhibition (INH) (Collagenase 3): Not Active
- inhibition (INH) [5]: Not Active
- inhibition (INH) [6]: Not Active

Structure (SMILES): C#CCCN(O)C(=O)/C=C/c1ccc(Cl)cc1Cl
- TDI [1]: inactive

Structure (SMILES): O=C(/C=C/c1ccc(Cl)cc1Cl)N(O)CCCCN1C(=O)C=CC1=O
- Ratio [7]: 46.3 M⁻¹ s⁻¹

Structure (SMILES): O=C(/C=C/c1ccc(Cl)cc1Cl)N(O)CCCCCCC1CO1 (stereo not drawn)
- TDI [1]: inactive

Structure (SMILES): C=CC(=O)NCCN(O)C(=O)/C=C/c1ccc(Cl)cc1Cl
- TDI [1]: inactive

Structure (SMILES): O=C(NCCCN(O)C(=O)/C=C/c1ccc(Cl)cc1Cl)C(F)Cl (stereo not drawn)
- TDI [1]: inactive

Structure (SMILES): C=C(F)C(=O)NCCCN(O)C(=O)/C=C/c1ccc(Cl)cc1Cl
- TDI [1]: inactive

Structure (SMILES): C=CC(=O)NCCCCCN(O)C(=O)/C=C/c1ccc(Cl)cc1Cl
- TDI [1]: inactive

Structure (SMILES): C#CCCCCN(O)C(=O)/C=C/c1ccc(Cl)cc1Cl
- TDI [1]: inactive

Structure (SMILES): O=C(NCCCN(O)C(=O)/C=C/c1ccc(Cl)cc1Cl)Oc1ccccc1
- TDI [1]: inactive

Structure (SMILES): O=C(/C=C/c1ccc(Cl)cc1Cl)N(O)CCCCC1CO1 (stereo not drawn)
- TDI [1]: inactive

Structure (SMILES): N#CC1(NC(=O)CCCN(O)C(=O)/C=C/c2ccc(Cl)cc2Cl)CC1
- TDI [1]: inactive

Structure (SMILES): O=C(/C=C/c1ccc(Cl)cc1Cl)NCCCN1C(=O)C=CC1=O
- TDI [1]: Active
- IC50 (HEK293; Homo sapiens, HEK293, 24 h): 6 µM
